A selection: hits, their analogues and other compounds. The true share with any hit is near 3.5%.
RGS4 act – RGS4 potentiation or activation; HEK293 M3R/inducible RGS4, carbachol calcium flux Fluo4; stronger effect = lower value; B-score at 10 µM; 0.92% of 310,000 active;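 active = B-score of the integrated calcium signal more than 4 SD below the library mean, with starting fluorescence not abnormally high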;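 also: negative B-score means reduced calcium response which marks RGS4 activation or potentiation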
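Also added: carbachol at ECmax as muscarinic agonist stimulus; Assay system: HEK293 cells with stable M3R and inducible RGS4; Timing: overnight RGS4 induction, 30 min dye load 37 °C, 20 min compound RT; Measured by: Fluo4-AM (2 µM) calcium-flux fluorescence, kinetic read.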
MrgX1 agonist – activates human MrgX1 receptor signaling | AID 588627 | MrgX1-HEK293 cells, Fluo-4 calcium fluorescence, agonist mode; stronger effect = higher value | B-score at 10 µM | Q96LB2 | 0.44% of 310,000 active;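 active = calcium response B-score plate-corrected fluorescence ratio at least 3 library SD, with starting fluorescence B-score inside 5 SD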
Target sequence (Q96LB2 whole entry, looked up): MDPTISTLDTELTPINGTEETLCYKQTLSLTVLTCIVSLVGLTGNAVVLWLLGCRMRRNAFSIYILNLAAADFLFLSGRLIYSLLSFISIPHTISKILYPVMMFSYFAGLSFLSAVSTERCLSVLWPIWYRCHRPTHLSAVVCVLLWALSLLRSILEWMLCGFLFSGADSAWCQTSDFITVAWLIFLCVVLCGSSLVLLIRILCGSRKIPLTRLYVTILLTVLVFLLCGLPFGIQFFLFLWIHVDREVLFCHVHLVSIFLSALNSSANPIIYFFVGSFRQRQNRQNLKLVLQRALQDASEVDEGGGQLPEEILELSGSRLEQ
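Material: HEK293 cells stably expressing human MrgX1 receptor | Quantity: 15,000 cells per well | Times: Cells plated overnight, dye loaded 0.5 h 37 °C, 0.5 h room temperature | Measured by: Kinetic Fluo-4 NW fluorescence of intracellular calcium | Control set: Positive and negative controls per plate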
MrgX1 antagonist – antagonists of human MrgX1 receptor; Q96LB2; B-score at 10 µM; 1.3% of 310,000 active; MRGX1-HEK293 calcium flux, Fluo-4, BAM8-22 antagonism; stronger effect = lower value;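 active = calcium-response B-score plate-corrected more than 3 library SD below zero, starting fluorescence within 5 deviations, no agonist response on first addition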;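 also: peak minus trough fluorescence over baseline after final BAM8-22 challenge near maximal dose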
MrgX1 allo act – human MrgX1 positive allosteric modulation, primary screen; Q96LB2; MrgX1-HEK293, Fluo-4 calcium flux, FDSS; stronger effect = higher value; B-score at 10 µM; 0.63% of 310,000 active; AID 588675;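 active = plate-corrected calcium response at least 3 library SD above typical, normal starting fluorescence, not activating the receptor alone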;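 also: compound read alongside a low EC10 to EC30 dose of BAM8-22 agonist; peak minus trough fluorescence over baseline measured at the second addition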
RGS4 inh – inhibitors of human RGS4 | 0.45% of 310,000 active | B-score at 10 µM | P49798 | HEK293 M3R/RGS4 inducible, Fluo-4 calcium flux; stronger effect = higher value; triggered by carbachol at its EC20;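 active = B-score, a plate-corrected calcium signal, over three deviations above library mean, with baseline fluorescence within five deviations of library mean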;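 also: RGS4 expression induced by doxycycline in cells with stable M3 receptor; B-score is computed from the integrated fluorescence ratio over baseline after carbachol; higher B-score means a larger calcium signal and so more RGS4 inhibition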
Target sequence (P49798 whole entry, looked up): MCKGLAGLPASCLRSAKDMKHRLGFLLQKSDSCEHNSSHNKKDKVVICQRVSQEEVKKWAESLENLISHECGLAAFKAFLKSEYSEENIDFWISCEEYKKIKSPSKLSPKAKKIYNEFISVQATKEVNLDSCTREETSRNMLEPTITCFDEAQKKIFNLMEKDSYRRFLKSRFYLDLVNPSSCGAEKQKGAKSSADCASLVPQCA
MrgX1 PAM conf – reconfirmed allosteric activator of human MrgX1 receptor | 13% of 1,200 active | MrgX1-HEK293, Fluo-4 calcium fluorescence, FDSS | shares compounds with MrgX1 allo act | activation (ratio percentage), % at 10 µM;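 active = ratio at least 3 SD above the weak peptide control, stable starting fluorescence, no direct agonism earlier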;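 also: compound followed by low BAM8-22 agonist challenge near EC20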
HEK293 Ca flux – MrgX1 antagonist counter-screen hit in parental HEK293 cells; shares compounds with MrgX1 antagonist; Fluo-4 calcium fluorescence, FDSS; fluorescence ratio F(max-min)/F0 at 10 µM; 2% of 4,000 active;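 active = duplicate-averaged calcium fluorescence ratio at least three times the standard deviation of buffer wells, a nonspecific response in parental cells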
HEK293 Ca counter – activity in parental HEK293 cells without MrgX1; shares compounds with MrgX1 antagonist; parental HEK293 calcium flux, Fluo-4 fluorescence ratio; stronger effect = higher value; fluorescence ratio F(max-min)/F0 at 10 µM; 0.4% of 4,000 active; AID 624114;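 active = calcium fluorescence ratio, averaged over duplicates, at least 3 SD of the buffer-well ratio, meaning a nonspecific response in receptor-free cells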;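 also: untransfected parental HEK293 lacking MrgX1 used as counterscreen for MrgX1 allosteric activators; fluorescence change taken during the second addition on a kinetic imager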
HEK293 Ca cntr2 – MrgX1 activator counter-screen hit in parental HEK293 cells; shares compounds with MrgX1 antagonist; Fluo-4 calcium fluorescence (FDSS); stronger effect = higher value; fluorescence ratio F(max-min)/F0 at 10 µM; 8.7% of 4,000 active; AID 624115;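 active = calcium fluorescence ratio at least three times the spread of buffer wells, meaning a non-specific response in parental cells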
Starred values were filed as active, the others as inactive; i = inactive; · = not tested or not shown.

SMILES	RGS4 act	MrgX1 agonist	MrgX1 antagonist	MrgX1 allo act	RGS4 inh	MrgX1 PAM conf	HEK293 Ca flux	HEK293 Ca counter	HEK293 Ca cntr2
COc1cc(Cl)c(CN2CCC(CO)(CCOc3ccccc3)CC2)cc1OC	i	i	i	i	i	·	·	·	·
CCC(C(=O)NCCc1ccc(C)cc1)n1nc(C)c2c(C)n(-c3ccccc3)nc2c1=O (stereo not drawn)	i	i	i	i	i	·	·	·	·
COc1cc(OC)c(C(=O)NC23CC4CC(CC(C4)C2)C3)cc1OC	i	i	i	i	i	·	·	·	·
O=C(CC1Sc2ccccc2NC1=O)OC(C(=O)NCCc1ccccc1)c1cccnc1 (stereo not drawn)	i	i	i	8.5*	i	i	i	i	i
Cc1ccc(-n2nnc3c(=O)oc4ccccc4c32)cc1	i	i	i	i	i	·	·	·	·
O=c1c(-c2ccccc2)[n+]([O-])c2ccccc2n1O	i	i	i	21*	i	12%*	i	i	i
O=C(COc1ccccc1)Nc1ccccc1N1CCN(c2ccccc2)CC1	i	i	i	13*	i	i	i	i	i
Nc1ccc(-n2cnc3cc([N+](=O)[O-])ccc32)cc1	i	i	i	i	i	·	·	·	·
O=Nc1ccc(NOC(=O)c2ccccc2)cc1	i	i	i	i	i	·	·	·	·
COc1ccc(C(=O)Cn2nnc(-c3cccs3)n2)cc1	i	i	i	i	i	·	·	·	·
COc1cc(C)c(NC(c2ccccc2)c2ccccc2)cc1OC	i	i	i	8.7*	i	i	i	i	i
CCOC1=C/C(=C/c2c(N)n3nc(S(=O)(=O)CC)sc3nc2=O)C=CC1=O	i	i	i	34*	i	i	0.64*	i	46*
Cc1ccc(S(=O)(=O)N2CCCC2C(=O)OCC(=O)Nc2ccc3c(c2)OCO3)cc1 (stereo not drawn)	i	i	i	17*	i	i	i	i	i
O=C(NC1CC1)C1CC(=O)N(c2cccc(Cl)c2Cl)C1 (stereo not drawn)	i	i	i	i	i	·	·	·	·
CCOC(=O)N1CCC(N2C(=O)c3ccc(C(=O)Nc4cccc(OC)c4)cc3C2=O)CC1	i	i	i	8*	i	i	i	i	i
Cc1ccc(Oc2ccc(Cl)cc2N)cc1	i	i	i	6.8*	i	i	i	i	i
CN1CCN(C(=S)C(=O)Nc2ccc(Br)cc2)CC1	i	i	i	11*	i	i	i	i	i
CNC(=O)CC1C(=O)N(c2ccc(Cl)cc2)C(=S)N1CCc1ccc(OC)c(OC)c1 (stereo not drawn)	i	i	i	10*	i	i	i	i	i
Cc1ccc(Nc2nc(-c3cccnc3)cs2)cc1C	i	i	i	6.5*	i	i	i	i	i
CSCc1ccc(C(=O)NCc2ccccc2)cc1	i	i	i	i	i	·	·	·	·
O=C(CN1C(=O)C2C3CC(C(Br)C3Br)C2C1=O)N1CCN(Cc2ccccc2)CC1 (stereo not drawn)	i	i	i	7.7*	i	i	i	i	i
COc1ccc(N(Cc2cc3ccc(C)cc3[nH]c2=O)C(=O)C2CCCO2)cc1 (stereo not drawn)	i	i	i	i	i	·	·	·	·
O=C(c1cc2cc(F)ccc2[nH]1)N1CCCC(Nc2ccc(F)cc2)C1 (stereo not drawn)	i	i	i	13*	i	i	i	i	i
CC12CCC(C(=O)Nc3nc4ccc(Br)cc4s3)(OC1=O)C2(C)C (stereo not drawn)	i	i	i	17*	i	6.5%*	i	i	i
CC(=O)NC(Cc1ccc(F)cc1)C(=O)NC1CCN(C(=O)Nc2ccccc2C)CC1 (stereo not drawn)	i	i	i	i	i	·	·	·	·
SMILES	RGS4 act	MrgX1 agonist	MrgX1 antagonist	MrgX1 allo act	RGS4 inh	MrgX1 PAM conf	HEK293 Ca flux	HEK293 Ca counter	HEK293 Ca cntr2
C=CCN(CC=C)C(=S)NC(=O)c1ccc(C)c(Br)c1	i	i	i	8.3*	i	i	i	i	i
Cc1cc(/C=C2\C(=N)N3N=C(C(C)C)SC3=NC2=O)c(C)n1-c1ccccc1	i	i	i	i	i	·	·	·	·
COc1ccc(C)cc1NC(=O)C(NCC1CCCO1)c1ccccc1 (stereo not drawn)	i	i	i	i	i	·	·	·	·
COc1ccc(C(CNCC(O)COc2c(C)ccc(C)c2C)N(C)C)cc1 (stereo not drawn)	i	i	i	i	i	·	·	·	·
CCOc1ccccc1NC(=O)c1ccc(-n2cncn2)nc1	i	i	i	i	i	·	·	·	·
Cc1ccccc1CCNC(=O)Cn1ccc2cc(S(=O)(=O)N3CCCC3)ccc21	i	i	i	7.1*	i	i	i	i	i
CS(=O)(=O)N(CC(=O)N1CCN(c2cccc(Cl)c2)CC1)C1CCCCC1	i	i	i	i	i	·	·	·	·
COCCn1nnnc1C(c1ccc(OC)cc1)N1CCN(C(=O)c2ccco2)CC1 (stereo not drawn)	i	i	i	i	i	·	·	·	·
Cc1cc(NC(=O)c2cnn3c(C(F)F)cc(-c4ccccc4)nc23)no1	i	i	i	i	i	·	·	·	·
Cc1ccc(C)c(N2CCN(C(=O)C3CCN(c4nc(C)cc(C)n4)CC3)CC2)c1	i	i	i	i	i	·	·	·	·
O=C1NC2(CCCc3ccccc32)C(=O)N1CCOc1ccc(Br)cc1 (stereo not drawn)	i	i	i	i	i	·	·	·	·
Cc1ccccc1-n1ncc2c1CC(C)(C)CC2NC(=O)c1snnc1C (stereo not drawn)	i	i	i	10*	i	7.8%*	i	i	i
O=C(CSC1=NCCS1)c1ccc(Cl)cc1	i	i	i	i	i	·	·	·	·
O=C1N=c2ccccc2=C1c1sc(NS(=O)(=O)c2ccccc2)nc1O	i	i	i	21*	i	i	i	i	i
CCOC(=O)c1c(-c2ccc(C)s2)csc1N	i	i	i	9.1*	i	i	i	i	i

Compound activity (PubChem BioAssay)
